# PKD1 kinase inh: inhibitors of human PKD1 kinase | PKD1 kinase fluorescence polarization assay | inhibition, % (no concentration beside the values) | 0.056% of 200,000 active | AID 797
# EBV gp42 inh: blocks Epstein-Barr virus glycoprotein 42 binding; 0.42% of 220,000 active; Fluorescence polarization binding assay, mP read-out; inhibition, % (tested at 21.74 µM); Q1HVG2
# RanGTP-Imp inh: disruptors of Ran-importin-beta complex formation – biochemical, FRET, CFP-Ran, YFP-importin-beta, homogeneous, primary screen; cell-free CFP-Ran/YFP-importin-beta FRET ratio; AID 2216; 1.1% of 300,000 active; inhibition, % (concentration not given with the values);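 active = more than half of the replicate wells show a fall in the fluorescence ratio signal beyond about 16%, limit read from the data, passing the limit was not always enough; inconclusive = exactly half of the replicate wells pass the set limit; inactive = fewer than half of replicates pass the limit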
# Runt-CBFb FRET: Runt domain-CBFb interaction inhibition; AID 1496; Cerulean-Runt/Venus-CBFb FRET ratio 530/480, 1 h; inhibition, % at 20 µM; 0.46% of 220,000 active; Q01196+Q13951;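 active = inhibition over about 50% at 20 µM in the single-dose screen, limit read from the data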
#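 System: Cerulean-labeled Runt domain protein | Quantity: 100 nM of each labeled protein | Schedule: 1 h compound exposure, room temperature | Detection: Fluorescence energy transfer, 422 nm excitation, 530/480 nm emission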
# MEX-5 binding: C. elegans MEX-5 TCR-2 RNA binding activity; 0.38% of 300,000 active; MEX-5/FITC-TCR2 RNA binding, fluorescence polarization; hits give low values; activity score (negative = inhibition of binding), % at 10 µM; Q9XUB2; AID 1832;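 active = inhibition past about -25% in most replicates, and total fluorescence under double the plate's negative control median, limit read from the data; inconclusive = replicates evenly split on the limit, or fluorescence at least double controls; inactive = too little inhibition in most replicates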
# Target sequence (Q9XUB2 whole entry, looked up): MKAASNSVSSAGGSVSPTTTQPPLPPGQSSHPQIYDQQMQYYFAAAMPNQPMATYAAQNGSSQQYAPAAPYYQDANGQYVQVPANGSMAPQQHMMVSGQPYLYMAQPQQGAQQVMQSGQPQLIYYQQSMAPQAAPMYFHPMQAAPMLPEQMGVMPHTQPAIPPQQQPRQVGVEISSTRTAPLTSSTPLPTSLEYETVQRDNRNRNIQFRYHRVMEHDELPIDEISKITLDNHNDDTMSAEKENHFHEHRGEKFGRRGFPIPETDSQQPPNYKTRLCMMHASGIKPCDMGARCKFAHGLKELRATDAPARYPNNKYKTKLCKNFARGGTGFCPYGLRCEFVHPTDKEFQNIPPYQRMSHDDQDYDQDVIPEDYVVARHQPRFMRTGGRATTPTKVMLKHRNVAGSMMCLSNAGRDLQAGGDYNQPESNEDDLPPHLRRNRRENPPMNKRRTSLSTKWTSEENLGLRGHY
# Runt-SMMHC FRET: blocks binding of human RUNX1 Runt domain to CBFb-SMMHC | Q01196+Q13951 | Cerulean-Runt/Venus-CBFb-SMMHC FRET ratio 530/480, 1 h | inhibition, % at 20 µM | 0.74% of 220,000 active | AID 1434;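 active = mean inhibition across duplicate retests at 20 µM reaching about 50%, limit read from the data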;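 also: inhibitors lower the FRET ratio by blocking Runt binding to CBFb-SMMHC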
# Hits are given with their value; n = inactive; u = inconclusive; x = no result shown. An excerpt weighted towards active compounds, which were near 2% of everything screened. Rule as the data show it, unless noted: active = inhibition above about 50%; inactive = the rest.
SMILES,PKD1 kinase inh,EBV gp42 inh,RanGTP-Imp inh,Runt-CBFb FRET,MEX-5 binding,Runt-SMMHC FRET
O=C(N/N=C1/C(=O)c2cccc3cccc1c23)c1ccc(Cl)cc1,n,67,n,n,n,n
O=Cc1ccc2oc3nc4n(c(=O)c3c(=O)c2c1)CCCS4,n,85.1,n,n,n,n
Cc1c(C)n2c(SCC(=O)Nc3cccc4ccccc34)nnc2[nH]c1=O,x,x,n,x,n,x
Cc1nn(C)cc1C1C(C#N)=C(N)N(c2cccnc2)C2=C1C(=O)CCC2 (stereo not drawn),n,n,n,n,n,n
C/C(=N\NC(=O)CC#N)c1cc2ccc(O)cc2oc1=O,n,n,n,n,u,92
COc1ccc(CCNC(=O)c2cc3c(=O)n4cccc(C)c4nc3n(Cc3ccncc3)c2=N)cc1,x,x,x,105,x,132
CN1CCN(c2ccccc2NC(=O)c2ccc(-c3ccccc3[N+](=O)[O-])o2)CC1,x,x,n,x,n,x
Cc1nnc(SCC(=O)N(CC(C)C)c2c(N)n(Cc3ccccc3)c(=O)[nH]c2=O)n1N,x,x,n,x,n,x
O=C(CN1C(=O)COc2ccc(Cl)cc21)Nc1ccc2c(c1)OCCO2,n,n,n,n,n,n
CCn1cc(C2C(C(=O)Nc3ccc(Br)cn3)=C(C)NC3=C2C(=O)CCC3)c(C)n1 (stereo not drawn),n,n,n,n,n,74
Cc1ccc(OCC(=O)NCc2cccs2)c([N+](=O)[O-])n1,n,n,n,n,n,n
CCC(=O)NCCNc1nc2cc(C)cc(C)c2cc1C#N,n,n,n,n,n,n
CCc1ccc(C(=O)NNC(=O)c2ccc(=O)n(C)n2)cc1,x,x,n,x,-30,x
Cc1ccc(/C=c2\sc3nc(-c4cccnc4)nn3c2=O)cc1,n,86,n,n,n,n
O=C1CSCC(=O)N1c1ccccc1,n,n,n,n,n,n
Cc1cccc(C)c1Nc1nnc(SC/C(O)=C(\C#N)c2nc3ccccc3[nH]2)s1,n,n,n,n,n,n
CN1C(=O)/C(=C/c2ccc3c(c2)OCO3)N=C1c1ccccc1,n,n,17,n,-33,n
CCOc1ccc(CCNC(=O)COC(=O)COc2ccc(Br)cc2)cc1OCC,x,x,n,x,n,x
CC(=O)N1CCc2c(sc(NC(=O)CN3C(=O)c4ccccc4C3=O)c2C(N)=O)C1,n,n,n,n,n,n
CCN1C=C(C(=O)OC)C(c2cccc(OC)c2OC)C(C(=O)OC)=C1,n,n,126,n,n,86
N#Cc1c(C(F)(F)F)cc(-c2ccc(F)cc2)nc1SCC(=O)O,n,n,n,n,n,n
N#C/C(=C(/O)c1cc2ccccc2o1)c1nc2ccccc2s1,x,n,n,n,-33,n
CCN(CC(=O)Nc1ccccc1C(F)(F)F)C(=O)c1ccc(N2C(=O)CCC2=O)cc1,x,x,n,x,n,x
CCOC(=O)c1cc2ccc(OC(=O)c3ccco3)cc2oc1=O,n,n,182,n,n,62
COc1ccc(C=Nc2cccnc2N)cc1,x,x,25,x,n,x
SMILES,PKD1 kinase inh,EBV gp42 inh,RanGTP-Imp inh,Runt-CBFb FRET,MEX-5 binding,Runt-SMMHC FRET
CN1CCN(Cc2c(O)ccc3cc(-c4ccccn4)c(=O)oc23)CC1,n,n,144,n,n,91
COC(=O)c1ccc(C2C(C#N)=C(N)Oc3cc(O)ccc32)cc1 (stereo not drawn),x,x,n,x,n,x
CCOc1ccc(/C=c2\sc3nc(-c4ccco4)nn3c2=O)cc1OCC,n,n,x,n,-31,n
N=c1c(C(=O)NCc2ccco2)cc2c(=O)n3ccccc3nc2n1Cc1ccc(Cl)cc1,n,x,125.6,65.9,n,n
COc1ccc2c(c1)cc(C(=O)N[C@@H](CCSC)C(=O)N1CCC(C(=O)O)CC1)n2C,x,x,n,x,n,x
O=c1cc(-c2ccccc2)[nH]n1-c1nc2ccccc2[nH]1,n,n,26,n,n,n
Cc1cc(=O)oc2cc(NS(=O)(=O)c3ccc(F)cc3)ccc12,x,n,n,n,n,67
CCOC(=O)c1c(NC(=O)C(F)(OC)C(F)(F)F)sc2c1CCN(C)C2 (stereo not drawn),n,n,76,84,n,62
O=C(/C=C/c1ccccc1)c1ccccc1,n,n,n,n,n,n
Cc1ccc(S(=O)(=O)c2cc(C#N)c(=O)[nH]c2N)cc1,n,n,n,n,n,107
C=CCN(CC=C)C(=O)c1ccc(OC2CCN(C(C)=O)CC2)c(OC)c1,x,x,n,x,n,x
COC(C[C@@H]1O[C@H]1C(=O)[C@@H](C)OCc1ccccc1)OC,x,x,n,x,n,x
CCc1c(C)nc2c(Br)cccc2c1SCCC#N,n,n,29,n,n,n
Cc1ccccc1Nc1nc(N)nc(COC(=O)CCNS(=O)(=O)c2ccccc2)n1,x,x,n,x,n,x
Cc1[nH][nH]c(=O)c1C(c1ccc(-c2cccc(C(=O)O)c2)o1)c1c(C)[nH][nH]c1=O,n,n,n,n,-51.9,n
COCCNC(=O)C1CC(c2ccc(C(F)(F)F)cc2)=NO1 (stereo not drawn),x,x,n,x,n,x
CCOC(=O)c1ccc2nc(Nc3nc4ccc(F)cc4s3)sc2c1,n,n,n,n,n,n
O=C(Nc1ccccc1)c1cnc[nH]1,n,n,n,89,x,n
Cc1cc(C)c(N=Cc2c(O)c3ccccc3oc2=O)c(C)c1,x,x,n,x,n,x
COc1ccc2nc(N3CCCC3)c(C#N)cc2c1,n,127,n,60,n,x
O=C(N[C@@H](Cc1ccccc1)C(=O)NC1CC1)c1ccc(Cl)cc1,x,x,n,x,n,x
COC(=O)C1=COC(C)C2CN3CCc4c([nH]c5cc(OC)c(OC)cc45)C3CC12 (stereo not drawn),x,74,n,n,-35,n
C=CCn1c(NC(=O)c2ccccc2Cl)c(C#N)c2nc3ccccc3nc21,n,n,123.5,n,n,85.5
COC(=O)C1=CN(Cc2ccccc2)C=C(C(=O)OC)C1c1ccc(OC)c(OC)c1,x,x,n,x,n,x
Cc1cc(=O)oc2cc(NS(=O)(=O)c3ccccc3)ccc12,x,n,n,n,n,91
CC(C)C(=O)OC/C(O)=C(\C#N)c1nc2ccccc2[nH]1,n,n,15,n,n,n
O=C(Nc1ccc(F)cc1)Nc1nnc(-c2ccncc2)s1,n,n,n,n,n,n
CCN1CCc2c(sc(NC(=O)Nc3ccc(Cl)c(Cl)c3)c2C(N)=O)C1,n,n,x,n,x,77
Cc1c(N2C(=O)c3cccc4cccc(c34)C2=O)c(=O)n(-c2ccccc2)n1C,n,n,n,n,n,n
CCCCn1c(NC(C)=O)c(C#N)c2nc3ccccc3nc21,n,n,30.3,n,n,79.3

# Screening results: PubChem BioAssay, several laboratories
